Active and inactive are the calls of the source. The rule behind the calls is not given here.
Tests used:
[1] = biological target: Sodium-dependent dopamine transporter (Homo sapiens) (UniProt Q01959); assay: Inhibition of DAT receptor (unknown origin) at 100 nM
[2] = biological target: Sodium-dependent serotonin transporter (Homo sapiens) (UniProt P31645); assay: Inhibition of SERT receptor (unknown origin) at 100 nM
[3] = biological target: Sodium-dependent noradrenaline transporter (Homo sapiens) (UniProt P23975); conditions: dose 10-100 nM
Sequence of Sodium-dependent noradrenaline transporter (Homo sapiens) (P23975 whole entry): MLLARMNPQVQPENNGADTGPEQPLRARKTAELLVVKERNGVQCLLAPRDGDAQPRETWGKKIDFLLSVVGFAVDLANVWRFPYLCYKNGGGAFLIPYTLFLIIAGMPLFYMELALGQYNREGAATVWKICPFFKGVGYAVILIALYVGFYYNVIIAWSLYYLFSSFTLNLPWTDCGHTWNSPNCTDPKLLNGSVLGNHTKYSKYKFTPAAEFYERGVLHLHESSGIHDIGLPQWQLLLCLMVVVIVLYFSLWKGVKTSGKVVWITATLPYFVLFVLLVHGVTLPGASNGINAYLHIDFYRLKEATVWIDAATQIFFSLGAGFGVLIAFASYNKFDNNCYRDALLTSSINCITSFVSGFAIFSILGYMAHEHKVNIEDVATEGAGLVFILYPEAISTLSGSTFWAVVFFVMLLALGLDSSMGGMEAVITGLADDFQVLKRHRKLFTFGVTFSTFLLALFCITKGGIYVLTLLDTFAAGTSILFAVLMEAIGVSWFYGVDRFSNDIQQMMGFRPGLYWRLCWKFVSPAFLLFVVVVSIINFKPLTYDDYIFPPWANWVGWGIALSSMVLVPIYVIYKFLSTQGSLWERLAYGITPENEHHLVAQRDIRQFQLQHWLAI

[4] = biological target: Sodium-dependent dopamine transporter (Homo sapiens) (UniProt Q01959); assay: Displacement of [3H]BTCP from recombinant human DAT receptor expressed in CHO cells at 10 uM incubated for 120 mins by scintillation counting method; type: cell-based
In short: (§1)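 Radioligand displacement run by a commercial provider, with test compound at 10 μM. Reported as mean ± SD of two independent measurements, each in duplicate.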

[5] = biological target: Sodium-dependent serotonin transporter (Homo sapiens) (UniProt P31645); assay: Displacement of [3H]imipramine from recombinant human SERT receptor expressed in CHO cells at 10 uM incubated for 60 mins by scintillation counting method; type: cell-based; in short: as §1
[6] = Drug accumulation in C57BL/6JRJ mouse brain at 5 mg/kg, iv followed by 1 week after washout period treated at 5 mg/kg, po followed by 1 week after washout period treated at 5 mg/kg, po measured after 30 mins; type: ADME, organism-based; conditions: in vivo, 168 h, time 1 weeks
In short: (§2)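 The same four C57BL/6JRJ mice (2 male, 2 female) first had i.v. and then oral PK runs, each followed by 1 week washout. They were then gavaged with 5 mg/kg in saline at 5 mL/kg. At 30 min they were decapitated under isoflurane, and blood and tissues were harvested. Tissue levels were quantified by LC-ESI-MS/MS and given as mean ± SD of four mice.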

[7] = Drug accumulation in C57BL/6JRJ mouse adrenal gland at 5 mg/kg, iv followed by 1 week after washout period treated at 5 mg/kg, po followed by 1 week after washout period treated at 5 mg/kg, po measured after 30 mins; type: ADME, organism-based; conditions: in vivo, 168 h, time 1 weeks; in short: as §2
[8] = Acute toxicity in C57BL6/J mouse assessed as piloerection at 1.0 to 10 mg/kg, ip; type: organism-based; conditions: in vivo, dose 1-10 mg/kg
In short: (§3)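 Male mice, 12 weeks old, were handled for 10 days and rotarod-trained before dosing. Each received 1.0 or 10 mg/kg i.p. (n = 7) or vehicle, 0.5% DMSO (n = 6), at 1% body-weight volume. Animals were held 40 min in a separate cage, then observed during rotarod, light/dark box and rectal temperature tests for signs of toxicity. Sacrifice was 1 h post-dose.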

[9] = Acute toxicity in C57BL6/J mouse assessed as hunched posture at 1.0 to 10 mg/kg, ip; type: organism-based; conditions: in vivo, dose 1-10 mg/kg; in short: as §3
[10] = Acute toxicity in C57BL6/J mouse assessed as convulsions at 1.0 to 10 mg/kg, ip; type: organism-based; conditions: in vivo, dose 1-10 mg/kg; in short: as §3
[11] = Acute toxicity in C57BL6/J mouse assessed as gastrointestinal distress at 1.0 to 10 mg/kg, ip; type: organism-based; conditions: in vivo, dose 1-10 mg/kg; in short: as §3
[12] = AUC in C57BL/6JRJ mouse at 5 mg/kg, iv measured up to 24 hrs; type: ADME, organism-based; conditions: in vivo
In short: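 C57BL/6JRJ mice, 8–9 weeks old (2 male, 2 female), received 5 mg/kg (dose based on free salt MW) in 0.9% saline at 5 mL/kg by tail-vein injection after tail warming. Tail-vein blood microsamples (<20 μL) were taken at 5, 15, 30 min and 1, 1.5, 2, 4, 8 and 24 h, quantified by MRM LC-ESI-MS/MS, and reported as mean ± SD of four mice.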

Sequence of Sodium-dependent dopamine transporter (Homo sapiens) (Q01959 whole entry): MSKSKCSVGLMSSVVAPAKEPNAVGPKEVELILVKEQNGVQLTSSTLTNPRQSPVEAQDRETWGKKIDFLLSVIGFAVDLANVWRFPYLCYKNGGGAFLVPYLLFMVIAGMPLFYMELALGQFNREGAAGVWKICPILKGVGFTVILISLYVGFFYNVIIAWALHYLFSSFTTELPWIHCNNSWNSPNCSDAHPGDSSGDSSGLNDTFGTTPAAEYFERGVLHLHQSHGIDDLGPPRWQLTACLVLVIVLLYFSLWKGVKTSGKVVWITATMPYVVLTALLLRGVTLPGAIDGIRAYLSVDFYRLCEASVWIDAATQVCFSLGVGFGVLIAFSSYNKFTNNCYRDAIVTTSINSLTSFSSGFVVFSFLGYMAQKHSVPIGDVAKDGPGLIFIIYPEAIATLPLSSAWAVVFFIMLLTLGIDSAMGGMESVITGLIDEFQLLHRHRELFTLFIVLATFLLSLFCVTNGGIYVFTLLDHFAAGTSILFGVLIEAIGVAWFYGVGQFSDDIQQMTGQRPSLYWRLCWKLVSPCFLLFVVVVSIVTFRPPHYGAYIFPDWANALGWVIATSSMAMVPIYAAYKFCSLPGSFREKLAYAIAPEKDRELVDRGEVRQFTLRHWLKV
Sequence of Sodium-dependent serotonin transporter (Homo sapiens) (P31645 whole entry, looked up): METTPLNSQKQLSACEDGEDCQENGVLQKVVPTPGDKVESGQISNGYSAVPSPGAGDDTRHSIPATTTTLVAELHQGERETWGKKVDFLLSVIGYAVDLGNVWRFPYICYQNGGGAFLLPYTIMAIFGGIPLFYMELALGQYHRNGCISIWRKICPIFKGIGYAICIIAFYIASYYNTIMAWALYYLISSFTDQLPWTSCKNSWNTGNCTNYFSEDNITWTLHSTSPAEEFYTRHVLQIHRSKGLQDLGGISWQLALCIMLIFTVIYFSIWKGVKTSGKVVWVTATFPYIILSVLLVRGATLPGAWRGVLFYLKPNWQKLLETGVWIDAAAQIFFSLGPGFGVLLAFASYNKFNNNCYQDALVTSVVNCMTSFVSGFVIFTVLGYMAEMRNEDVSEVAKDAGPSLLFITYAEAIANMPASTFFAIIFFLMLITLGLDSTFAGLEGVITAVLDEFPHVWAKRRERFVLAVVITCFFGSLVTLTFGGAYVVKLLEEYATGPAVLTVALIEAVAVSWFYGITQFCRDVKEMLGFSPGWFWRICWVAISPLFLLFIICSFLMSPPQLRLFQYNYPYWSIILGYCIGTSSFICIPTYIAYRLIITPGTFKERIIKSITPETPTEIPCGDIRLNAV

With `Clc1cccc(CN2CCCC[C@H]3NCC[C@H]32)c1` the inhibition [1] was “Active”, the inhibition [2] was “Active” and the inhibition [3] was “Active”.

For `Brc1cccc(CN2CCCC[C@H]3NCC[C@H]32)c1`, the inhibition [1] was “Active”, the inhibition [2] was “Active” and the inhibition [3] was “Active”.

For `c1ccc(CN2CCCC[C@@H]3NCCCC[C@H]32)cc1`, the Activity [4] was “Active” and the Activity [5] was “Active”.

For `Fc1cccc(CN2CCCC[C@H]3NCC[C@H]32)c1`, the inhibition [1] was “Active”, the inhibition [2] was “Active” and the inhibition [3] was “Active”.

In the case of `Clc1cc(Cl)cc(CN2CCCC[C@H]3NCC[C@H]32)c1`, the inhibition [1] is reported as “Active”, the inhibition [2] is reported as “Active” and the inhibition [3] is reported as “Active”.

In the case of `c1ccc(CN2CCCC[C@H]3NCC[C@H]32)cc1`, the Drug uptake [6] is reported as “Active”, the Drug uptake [7] is reported as “Active” and the Activity [8] is reported as “Non-toxic”. For the same compound, the Activity [9] was “Non-toxic”, the Activity [10] was “Non-toxic” and the Activity [11] was “Non-toxic”. For the same compound, the AUC [12] was 47948 ng·min/mL.

For `Clc1ccccc1CN1CCCC[C@H]2NCC[C@H]21`, the inhibition [1] was “Active”, the inhibition [2] was “Active” and the inhibition [3] was “Active”.

With `c1ccc(CN2CCCC[C@@H]3NCCC[C@H]32)cc1` the Activity [4] was “Active” and the Activity [5] was “Active”.

For `Clc1cccc(CN2CCCC[C@H]3NCC[C@H]32)c1Cl`, the inhibition [1] was “Active”, the inhibition [2] was “Active” and the inhibition [3] was “Active”.

With `Clc1ccc(CN2CCCC[C@H]3NCC[C@H]32)cc1` the inhibition [1] was “Active”, the inhibition [2] was “Active” and the inhibition [3] was “Active”.

With `c1ccc(CN2CCCC[C@H]3NCCC[C@H]32)cc1` the Activity [4] was “Active” and the Activity [5] was “Active”.
